FGF22 binding: binders of human FGF22 protein, primary screen, FGF22 synaptogenesis inhibitor project, biophysical, thermal shift, single point; activity (Tm shift, normalised), % at 9.99 µM; recombinant FGF22 thermal shift, SYPRO orange fluorescence; percent of sucrose octasulfate shift, DMSO zero; 1.5% of 340,000 active; AID 651658, 2012; Fibroblast growth factor 22 (Homo sapiens), Q9HCT0;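 active means mean Tm shift, scaled 0 neutral to 100 positive control, at about 1.3% or above, every replicate too, limit read from the data; inconclusive means no clear call, values can overlap the other calls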
Target sequence (Q9HCT0 whole entry, looked up): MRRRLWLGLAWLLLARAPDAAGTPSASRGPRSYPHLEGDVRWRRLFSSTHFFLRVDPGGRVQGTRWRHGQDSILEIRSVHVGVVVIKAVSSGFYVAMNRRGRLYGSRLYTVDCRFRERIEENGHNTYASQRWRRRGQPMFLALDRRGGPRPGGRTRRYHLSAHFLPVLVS
rRNA inh HTS: reduced GFP signal of wild-type E. coli, primary screen, bacterial rRNA inhibitor project, GFP/RFP fluorescence, OD600, single point; E. coli WT GFP vs humanized-ribosome RFP mutants, 24 h; stronger effect = lower value; DMSO median 0, no signal -100; GFP signal change (wild-type ribosome), % (concentration not given with the values); 1.6% of 350,000 active;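 active means significant combined selectivity score with lowered wild-type GFP, culture density cut under 30%, mutant RFP and density less affected; inactive means any of these conditions unmet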
C2C12 statin: suppressors of statin myotoxicity in C2C12 myotubes, primary screen, cell-based, single point, plate reader; AID 602340, 2012; rescue of ATP level, % at 7.49 µM; C2C12 myotubes + simvastatin, ATP luminescence, 48 h; scaled: DMSO 0, geranylgeraniol control 100; 0.78% of 330,000 active;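 active means mean ATP rescue above about 67%, or every replicate alone reaching that limit, limit read from the data, passing the limit was not always enough; inconclusive means no clear call, values can overlap the other calls; inactive means mean under the limit and some replicate under it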;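 further: myotubes were challenged with 10 µM simvastatin during compound exposure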
FN deposition inh: inhibitors of fibronectin matrix deposition, primary screen, AH1F cells, Alexa488-fibronectin fluorescence, plate reader | 0.086% of 350,000 active | AH1F fibroblasts, overnight | AID 743247, 2014 | inhibition, % at 12.6 µM;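 active means mean inhibition across replicates of 30% or more, regardless of how many single replicates reach that level; inconclusive means mean under 30% yet at least half of replicates reach 30%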
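test system = AH1F fibroblasts assembling fluorescent fibronectin matrix | quantity = 10000 AH1F cells per well | buffer or medium = DMEM plus 2% serum, read in PBS | doses = single dose, pinned | incubation = 1 h cell attachment, overnight exposure to compound and label | detection = fluorescence at 485 nm excitation, 525 nm emission | read-out basis = inhibition from reduced deposited-fibronectin fluorescence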
E-sel inducer: E-selectin induction in HUVECs, primary screen, imaging, HUVEC, immunofluorescence imaging, single point. P16581. normalized: neutral wells 0, TNF-alpha wells 100. activation, % at 7.58 µM. 0.37% of 260,000 active;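 active means mean E-selectin-positive cell signal at least 10% of the positive control, reached in at least 60% of replicates, without over 20% cell loss; inconclusive means no rule given, readout overlaps actives, possibly toxicity-flagged; inactive means the rest, including those meeting only one limit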
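assay system = HUVEC, human umbilical vein endothelial cells | input = 3,000 HUVEC seeded per well | medium = EGM-2 growth medium on 0.1% gelatin-coated wells | dosing = one compound dose added by pin transfer | signal = immunofluorescence imaging | read-out basis = % PE-positive cells | control set = TNF-alpha, DMSO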
SIRT5 block: SIRT5 desuccinylase inhibitors, primary screen, biochemical, fluorescence imaging, single point, set 5; NAD-dependent protein deacylase sirtuin-5, mitochondrial (Homo sapiens), Q9NXA8; Purified SirT5, succinyl-peptide AMC, trypsin-coupled fluorescence; inhibition, % at 15 µM; 1.1% of 330,000 active; in the data active means inhibition above about 15%; inconclusive means no clear call, values can overlap the other calls
Target sequence (Q9NXA8 whole entry, looked up): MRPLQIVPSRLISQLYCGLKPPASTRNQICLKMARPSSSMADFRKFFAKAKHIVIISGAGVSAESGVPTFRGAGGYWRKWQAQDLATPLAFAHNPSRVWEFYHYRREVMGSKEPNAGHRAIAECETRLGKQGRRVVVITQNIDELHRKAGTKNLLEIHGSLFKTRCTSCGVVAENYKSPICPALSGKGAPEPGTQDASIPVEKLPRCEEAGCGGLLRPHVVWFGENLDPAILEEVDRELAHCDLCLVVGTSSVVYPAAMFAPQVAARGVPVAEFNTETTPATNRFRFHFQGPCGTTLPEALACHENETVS
Hits are given with their value; i = inactive; ? = inconclusive; nt = no result given; ! = repeats disagree. Hits are enriched below; roughly 4% of the tested compounds scored in any of these assays.

SMILES	FGF22 binding	rRNA inh HTS	C2C12 statin	FN deposition inh	E-sel inducer	SIRT5 block
O=C1/C(=C/c2ccccc2)SC(=S)N1CCCC(=O)N1CCCCC1CCO (centres undefined)	i	i	i	i	i	i
CC(=O)Nc1ccccc1OCC(=O)NCC(F)(F)F	44	i	nt	i	nt	i
C[C@@H]1CCCCO[C@@H](CN(C)C(=O)Cc2ccccc2)[C@@H](C)CN([C@@H](C)CO)C(=O)c2cc(NC(=O)Nc3ccc(F)cc3)ccc2O1	i	i	nt	nt	i	32.0
COc1ccc(C(=O)C2CCCN(Cc3ccc4nonc4c3)C2)c(OC)c1 (centres undefined)	i	-28	i	i	i	i
CC(C)CN(C[C@H]1N[C@H](CO)[C@@H]1c1ccccc1)C(=O)C1CCCCC1	nt	i	nt	i	i	22
COc1ccc([C@H]2C[C@@H](O)[C@H](n3cc(COC(=O)c4ccccc4)nn3)CN2C(=O)c2cccs2)cc1	43	i	i	i	i	nt
C[C@@H]1CN([C@H](C)CO)C(=O)c2cccc(NC(=O)Nc3ccccc3)c2O[C@@H]1CN(C)S(=O)(=O)c1ccccc1	i	i	65	nt	255	i
CO[C@H]1CN(C)C(=O)c2cc(NS(=O)(=O)c3cccc(F)c3)ccc2OC[C@H](C)N(Cc2cc(F)ccc2F)C[C@H]1C	i	i	i	nt	i	i
O=C(NCC1CCOCC1)c1cc(COc2cccc(C(F)(F)F)c2)on1	i	i	i	i	i	i
Cc1ccc(N2CC(O)=C(c3nc4ccccc4c(=O)[nH]3)C2=N)cc1C	43.0	i	i	i	i	i
O=C(CCN1C(=O)/C(=C/c2cccs2)SC1=S)Nc1ccc(O)cc1	i	i	i	i	i	i
O=C(C[C@@H]1C=C[C@@H](NS(=O)(=O)c2ccccc2)[C@H](CO)O1)NCc1ccc(Cl)c(Cl)c1	i	i	i	nt	i	i
CCCN1[C@@H]2c3ccc(-c4ccc(F)cc4)c(=O)n3C[C@H]1[C@H](CO)[C@H]2C(=O)NCC	nt	i	nt	nt	i	i
CC#CC[N+](C)(C)CCCCCCCC	i	i	nt	i	i	25.4
O=C(COC(=O)Cc1ccc(Cl)cc1)NCc1ccc(Cl)cc1	i	i	i	nt	i	i
O=C(O)CSc1ncnc2c1sc1nc(-c3ccccc3)c3c(c12)CCC3	i	i	nt	i	nt	18
C[C@@H]1CN(C)C(=O)c2cccc(NS(C)(=O)=O)c2O[C@@H]1CN(C)S(C)(=O)=O	nt	i	nt	i	nt	nt
CC1(C)C(c2cccs2)=[N+]([O-])C2(CCCCC/C2=N\NC(N)=O)N1O (centres undefined)	nt	i	i	nt	nt	i
O=C(COC(=O)c1cccc(S(=O)(=O)Nc2ccc(F)cc2)c1)NCCN1C(=O)CSC1=O	i	i	i	i	i	16.7
C=CCNC(=O)CN1CCC(c2nc3ccccc3[nH]2)CC1	i	i	i	i	nt	i
COc1ccc(C(=O)NNC(=S)NC(=O)c2cccc([N+](=O)[O-])c2)cc1	i	-26	nt	i	i	i
C[C@H]1CN([C@@H](C)CO)C(=O)c2c(c3ccccc3n2C)-c2ccccc2CO[C@H]1CN(C)C(=O)c1ccncc1	i	i	i	i	i	i
COc1cc(/C=C/c2cc(C(F)(F)F)[nH]c(=O)n2)cc(OC)c1OC	i	i	i	i	nt	nt
CC1CCN(C(=O)COC(=O)CCC(=O)c2ccc(F)cc2)CC1	43	i	i	i	i	nt
NNC(=O)c1c[nH]c2ccc(OCc3ccccc3)cc12	i	-27	nt	i	nt	i
SMILES	FGF22 binding	rRNA inh HTS	C2C12 statin	FN deposition inh	E-sel inducer	SIRT5 block
Cc1ccc(C)c(NC(=O)Cn2cnc3c(oc4ccccc43)c2=O)c1	44.7	i	i	i	i	i
CC(OC(=O)c1cccc(N(C)C)c1)C(=O)N1CCc2ccccc2C1 (centres undefined)	i	i	nt	i	i	i
CS(=O)(=O)N1CCc2cc(C(=O)N3CCOCC3)ccc21	nt	nt	98	nt	nt	nt
O=C(O)c1ccccc1N/N=C/c1cc(Br)cc(Br)c1O	43.8	i	i	i	i	i
CC(=O)c1ccc(NC(=O)Nc2sc(NS(=O)(=O)c3ccccc3)nc2C)cc1	i	i	99.8	i	nt	i
Cc1ccc(S(=O)(=O)Nc2ccc3c(c2)C(=O)N([C@H](C)CO)C[C@@H](C)[C@H](CN(C)C(=O)Nc2ccc(F)cc2)OCCCC[C@H](C)O3)cc1	i	i	nt	i	nt	21.4
CC(=O)c1cccc(NC(=O)CSc2ccc(-c3ccc4c(c3)OCO4)nn2)c1	i	i	i	i	i	i
C/C=C/c1cccc(-c2nc(C(=O)NCCN3CCCCC3)cc3c2[C@H](CCO)N([S@@](=O)C(C)(C)C)C3)c1	nt	i	nt	i	nt	nt
Cc1ccccc1C(=O)Nc1ccc(C(=O)N/N=C/c2ccncc2)cc1	i	-29	nt	i	nt	i
COc1ccc(N(CC(=O)Nc2cccc(N(C)S(C)(=O)=O)c2)S(C)(=O)=O)cc1OC	nt	i	i	nt	nt	i
Cc1noc(C)c1S(=O)(=O)Nc1ccc2c(c1)C(=O)N([C@@H](C)CO)C[C@@H](C)[C@@H](CN(C)S(=O)(=O)c1cn(C)cn1)OCCCC[C@@H](C)O2	i	i	nt	i	nt	i
Cc1ccc(-c2nnc(N3CCN(C(=O)c4cccs4)CC3)c3ccccc23)cc1	i	i	nt	i	nt	i
CCC(=O)N1C[C@@H](C)[C@@H](OC)CN(C)C(=O)c2cc(NC(=O)Nc3ccccc3)ccc2OC[C@@H]1C	i	i	i	i	i	i
COc1ccc(CN(C)C[C@@H]2Oc3ccc(NS(=O)(=O)c4cccs4)cc3CC(=O)N([C@@H](C)CO)C[C@H]2C)cc1	nt	i	nt	nt	nt	nt
Cc1cccc(NC(=O)CNC(=O)COc2cc(F)ccc2[N+](=O)[O-])c1C	43	i	i	nt	nt	i
CCCN(C)C[C@@H]1Oc2cc(C#Cc3ccc(OC)cc3)ccc2S(=O)(=O)N([C@@H](C)CO)C[C@@H]1C	i	i	i	nt	i	i
COc1ccc2c(c1OC)CN(C)CCc1cc3c(cc1C(=O)C2)OCO3	42.9	i	nt	nt	nt	i
CNC[C@H]1Oc2ccc(NC(=O)Nc3cccc4ccccc34)cc2CC(=O)N([C@H](C)CO)C[C@H]1C	nt	i	i	i	i	i
